This passage reports inhibition and IC50 results from ChEMBL document CHEMBL1157054, “Design, synthesis and biological evaluation of indane-2-arylhydrazinylmethylene-1,3-diones and indol-2-aryldiazenylmethylene-3-ones as beta-amyloid aggregation inhibitors” (Eur J Med Chem, 2010).

Calls of active or inactive are those of the source. The rule behind the calls is not given here.

The nature of one test: Inhibition of amyloid beta (1 to 40) aggregation assessed as inhibition of fibril formation at 100 uM by thioflavin T fluorescent dye assay. An outline of the steps:
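Aβ1-40 (HFIP-treated, lyophilized) at 30 µM in PBS (0.01 M, NaCl 0.1 M, pH 7.4) with 2% HFIP and 10% DMSO, test compound 100 µM; triplicate incubations, 2 h at 25 °C. Sample mixed with 25 µM ThT in 0.025 M phosphate pH 6.0; fluorescence ex 440/em 485 nm. Percent inhibition = 100 − [(Fi − Fb)/F0]×100, blank-corrected against free Aβ aggregation.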
For `O=C1C(=C/N=N/c2ccc(Cl)c(Cl)c2)Nc2ccc(Br)cc21`, the inhibition worked out at 23%.
On to `O=c1c(=NNc2ccc(Cl)cc2)c(=O)c2ccccc12`, for which the inhibition was found to be 38%.
Same read-out and setting: the result for `O=C1C(=C/N=N/c2ccc(Cl)cc2)Nc2ccc(Br)cc21` reads 20%.
Same read-out and setting: the figure for `O=C1C(=CNNc2ccccc2)C(=O)c2ccccc21` is 49%; for `O=C1C(=C/N=N/c2ccc(Cl)cc2)Nc2ccccc21` it is 33%; for `Cc1ccc(NNC=C2C(=O)c3ccccc3C2=O)cc1` it is 44%.
Turning to `O=C1CCC(=O)C1=CNNc1ccc(Cl)cc1`, the inhibition was 44%.

The nature of the next test: Inhibition of amyloid beta (1 to 40) aggregation assessed as inhibition of protofibril formation after 3 days. An outline of the steps:
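Aβ1-40 (30 µM) with compound at 50 µM in 0.217 M phosphate buffer pH 8.0, 10% ethanol, incubated at 37 °C up to 7 days; aliquots taken at time points, applied to carbon-coated grids, negatively stained with 2% uranyl acetate, imaged by TEM at 60 kV, 60,000-fold magnification; qualitative fibril/protofibril assessment.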
Turning to `CC(C)c1ccc(/N=N/C=C2Nc3ccccc3C2=O)cc1`, the inhibition result was “Active”.

A short description of a further test: Inhibition of amyloid beta (1 to 40) aggregation assessed as inhibition of fibril formation by thioflavin T fluorescent dye assay. An outline of the steps: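 ThT fluorimetric assay on HFIP-pretreated Aβ1-40, 30 µM in PBS pH 7.4 containing 2% HFIP and 10% DMSO, incubated 2 h at 25 °C. Fluorescence read after mixing with 25 µM ThT (phosphate pH 6.0), ex 440/em 485 nm, blank-corrected vs inhibitor-free aggregation. IC50 from 5-7 concentrations tested in triplicate, three independent experiments.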
As for `O=C1C(=C/N=N/c2ccccc2Cl)Nc2ccccc21`, the IC50 stood at 13 µM.
On the same count and under the same terms, the figure for `CC(C)c1ccc(/N=N/C=C2Nc3ccccc3C2=O)cc1` is 1.4 µM; for `O=C1C(=C/N=N/c2ccccc2)Nc2ccc(Br)cc21` it is 35 µM; for `O=C1C(=C/N=N/c2ccccc2)Nc2ccccc21` it is 8.8 µM.
Still for that read-out and setting: the result for `O=C1C(=C/N=N/c2cccc(Cl)c2)Nc2ccccc21` reads 2.5 µM; that for `O=C1C(=C/N=N/c2ccccc2Cl)Nc2ccc(Br)cc21`, 7.8 µM.
On to `Cc1ccc(/N=N/C=C2Nc3ccc(Br)cc3C2=O)cc1`, for which the IC50 was found to be 51 µM.
`O=C1C(=C/N=N/c2cccc(Cl)c2)Nc2ccc(Br)cc21`: the IC50 came out at 4.4 µM.
Same read-out and setting: the figure for `O=c1c(O)c(-c2ccc(O)c(O)c2)oc2cc(O)cc(O)c12` [QUERCETIN] is 0.8 µM; for `O=C1C(=CNNc2ccc(Cl)cc2)C(=O)c2ccccc21` it is 23 µM; for `O=C1C(=CNNc2ccccc2Cl)C(=O)c2ccccc21` it is 32 µM.
The same measure, in the same setting: the result for `CC(C)c1ccc(NNC=C2C(=O)c3ccccc3C2=O)cc1` reads 18 µM; that for `O=C1C(=CNNc2cccc(Cl)c2)C(=O)c2ccccc21`, 18 µM.
On the same count and under the same terms, the figure for `COc1ccc2[nH]cc(/C=N\Nc3ccc(Cl)cc3)c2c1` is 23 µM.
Regarding `Cc1ccc(/N=N/C=C2Nc3ccccc3C2=O)cc1`, the IC50 was 3.6 µM.
Still for that read-out and setting: the result for `CC(C)c1ccc(/N=N/C=C2Nc3ccc(Br)cc3C2=O)cc1` reads 23 µM.

As a reminder, the inhibition is how much of the control response was suppressed. Usually IC50 stands for the midpoint of a concentration-inhibition curve.
